This note sets out measurements from ChEMBL document CHEMBL5661977, “BI 6727, a Polo-like kinase inhibitor with improved pharmacokinetic profile and broad antitumor activity” (Clin Cancer Res, 2009).

Active and inactive are the calls of the source. The rule behind the calls is not given here.

The test system of data set [1] is NCI-H460. The data set can be described thus: Antimitotic activity against human NCI-H460 cells assessed as inhibition of cell proliferation incubated for 72 hrs by Alamar blue based fluorescence spectrophotometric analysis. To be noted: NCI-H460, 72 h. Type of data set: functional. The procedure, abridged: (§1)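 Cancer cell lines were cultured per supplier instructions and exposed to various inhibitor concentrations for 72 h. Growth was read as Alamar blue conversion by fluorescence. EC50 (50% growth inhibition) was extrapolated from the dose-response curve fit.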

The nature of data set [2]: Antitumor activity against human CXB1 cells xenografted in BomTac:NMRI-Foxn1nu mouse assessed as T/C at 15 mg/kg, iv administered twice a week upto 6 weeks relative to control. Type of data set: functional, CXB1 cell. The procedure, abridged: (§2)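 Female nude mice bore s.c. HCT 116 (2×10^6 cells), NCI-H460 (1×10^6 cells) or serially transplanted CXB1 tumor pieces. At ~50–100 mm³, mice were randomized into groups of 10 and dosed i.v. (0.1 N HCl/saline) or by gavage (0.5% hydroxyethyl-cellulose) at 10 mL/kg. Calipers read thrice weekly, volume = length×width²×π/6. T/C from median volumes on the last day.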

Data set [3] in a line: Oral bioavailability in BomTac:NMRI-Foxn1nu mouse at 50 mg/kg by HPLC-MS/MS analysis. It counts as ADME, organism-based. To be noted: in vivo. The procedure, abridged:
(§3)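 Single oral gavage of BI 6727 suspended in 0.5% hydroxyethyl-cellulose (10 mL/kg) to female nude mice or male Wistar rats. EDTA plasma levels measured over time by HPLC-MS/MS with internal standard. AUC0-24 by trapezoidal rule. Parameters from noncompartmental analysis.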

A short description of data set [4]: AUC (0 to 24 hrs) in human HCT-116 cells xenografted in BomTac:NMRI-Foxn1nu mouse at 20 mg/kg, iv administered once a week upto 6 weeks by HPLC-MS/MS analysis. Type of data set: ADME, organism-based. To be noted: in vivo, 1008 h.
Data set [5] in a line: Drug uptake in human HCT-116 cells xenografted in BomTac:NMRI-Foxn1nu mouse plasma at 35 mg/kg, iv measured after 1 hrs by HPLC-MS/MS analysis. It counts as ADME, organism-based. The procedure, abridged:
(§4)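 Female nude mice bearing s.c. HCT 116 xenografts (2 × 10⁶ cells), n = 3 per time point, given a single i.v. dose. Tumor, organs and EDTA plasma collected at 1, 8, 24, 48, 96 and 168 h. Tissue extracts and plasma analysed by HPLC-MS/MS. Tissue nmol/mg converted to nmol/L assuming density 1.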

The nature of data set [6]: AUC (0 to infinity) in Wistar rat at 10 mg/kg, iv by HPLC-MS/MS analysis. Type of data set: ADME, organism-based. To be noted: in vivo. The procedure, abridged: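 Single i.v. dose: male Wistar rats (n=4) by 5-min infusion, female nude mice (n=3). EDTA plasma was sampled at various times and extracted with internal standard, NaOH, methanol/formic acid and acetonitrile. Analysis by LC-MS/MS (ESI+, C18, ammonium acetate pH 4.0/acetonitrile gradient). Noncompartmental parameters; AUC by trapezoidal rule.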

Data set [7] relates to HCT-116. The data set can be described thus: Antitumor activity against human HCT-116 cells xenografted in BomTac:NMRI-Foxn1nu mouse assessed as T/C at 25 mg/kg, iv administered twice a week upto 6 weeks relative to control. Type of data set: functional. The procedure, abridged: as §2
The test system of data set [8] is HCT-116. The data set is described as follows: Antitumor activity against human HCT-116 cells xenografted in BomTac:NMRI-Foxn1nu mouse assessed as tumor growth delay at 25 mg/kg, iv administered twice a week on consecutive days. Type of data set: functional, organism-based. The procedure, abridged:
as §2

In data set [9] the test system is HCT-116. The data set is described as follows: Antitumor activity against human HCT-116 cells xenografted in BomTac:NMRI-Foxn1nu mouse assessed as the number of apoptotic cells in large intestine at 40 mg/kg, iv. Type of data set: functional, organism-based. The procedure, abridged:
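Female nude mice bore s.c. HCT 116 tumors (~200 mm³) and received a single i.v. 40 mg/kg dose or vehicle (n=3 per group per time). Tumor, small intestine and large intestine were taken at 6, 24 and 48 h. Frozen sections were stained for pSer10 histone H3 (immunoperoxidase) or by TUNEL. Positive area was calculated as % of tumor cell area; Student's t test.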

A short description of data set [10]: Drug uptake in human HCT-116 cells xenografted in BomTac:NMRI-Foxn1nu mouse at 35 mg/kg, iv measured after 8 hrs by HPLC-MS/MS analysis. To be noted: tumour (HCT-116 xenograft). Type of data set: ADME, organism-based, Neoplasm. The procedure, abridged:
as §4

Data set [11] can be described thus: AUC (0 to 24 hrs) in human HCT-116 cells xenografted in BomTac:NMRI-Foxn1nu mouse at 20 mg/kg, iv administered twice a week upto 6 weeks by HPLC-MS/MS analysis. Type of data set: ADME, organism-based. To be noted: in vivo, 1008 h.
Data set [12] concerns NCI-H460. The data set can be described thus: Antimitotic activity against human NCI-H460 cells assessed as histone H3 phosphoserine 10 level at 100 nmol/L incubated for 24 hrs by immunofluorescence analysis. It counts as functional, cell-based. The procedure, abridged:
(§5)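 NCI-H460 cells on chamber slides were treated next day for 24 h with inhibitor or 0.1% DMSO vehicle. They were fixed and permeabilized with 4% formaldehyde/Triton X-100 for 5 min at RT, then stained with anti-tubulin and anti-phospho-Ser10 histone H3 (1:500 in PBS/2% BSA) plus DAPI 0.05 µg/mL. Imaged by fluorescence microscopy.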

A further data set has as its system Granta-519. The data set is described as follows: Antimitotic activity against human Granta-519 cells assessed as inhibition of cell proliferation incubated for 72 hrs by Alamar blue based fluorescence spectrophotometric analysis. To be noted: Granta-519, 72 h. It counts as functional. The procedure, abridged:
as §1

Data set [13] can be described thus: AUC (0 to 24 hrs) in human NCI-H460 cells xenografted in BomTac:NMRI-Foxn1nu mouse at 70 mg/kg, po administered once a week upto 6 weeks by HPLC-MS/MS analysis. To be noted: in vivo, 1008 h. Type of data set: ADME, organism-based.
A short description of data set [14]: AUC (0 to 24 hrs) in human HCT-116 cells xenografted in BomTac:NMRI-Foxn1nu mouse at 50 mg/kg, po administered once a week upto 6 weeks by HPLC-MS/MS analysis. To be noted: in vivo, 1008 h. Type of data set: ADME, organism-based.
Data set [15] in a line: Drug uptake in human HCT-116 cells xenografted in BomTac:NMRI-Foxn1nu mouse at 35 mg/kg, iv measured after 168 hrs by HPLC-MS/MS analysis. Type of data set: ADME, organism-based, Neoplasm. To be noted: tumour (HCT-116 xenograft). The procedure, abridged: as §4
A short description of data set [16]: Tmax in BomTac:NMRI-Foxn1nu mouse at 50 mg/kg, po by HPLC-MS/MS analysis. Type of data set: ADME, organism-based. To be noted: in vivo. The procedure, abridged: as §3
Data set [17] can be described thus: Tmax in Wistar rat at 30 mg/kg, po by HPLC-MS/MS analysis. It counts as ADME, organism-based. To be noted: in vivo. The procedure, abridged:
as §3

The nature of data set [18]: AUC (0 to 24 hrs) in human HCT-116 cells xenografted in BomTac:NMRI-Foxn1nu mouse at 30 mg/kg, iv administered once a week upto 6 weeks by HPLC-MS/MS analysis. To be noted: in vivo, 1008 h. Type of data set: ADME, organism-based.
In data set [19] the test system is NCI-H460. The data set is described as follows: Antimitotic activity against human NCI-H460 cells assessed as accumulation of monopolar spindles at 100 nmol/L incubated for 24 hrs by immunofluorescence analysis. It counts as functional, cell-based. The procedure, abridged: as §5
In data set [20] the test system is HCT-116. The data set can be described thus: Antitumor activity against human HCT-116 cells xenografted in BomTac:NMRI-Foxn1nu mouse assessed as tumor regression at 25 mg/kg, iv administered twice a week on consecutive days. Type of data set: functional, organism-based. The procedure, abridged:
as §2

A short description of data set [21]: AUC (0-24hrs) in BomTac:NMRI-Foxn1nu mouse at 50 mg/kg, po by HPLC-MS/MS analysis. It counts as ADME, organism-based. To be noted: in vivo. The procedure, abridged:
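Single oral dose to female nude mice or male Wistar rats. EDTA plasma was collected over 24 h and quantified by LC-MS/MS after extraction with internal standard. AUC0-24 was calculated from the concentration-time profile by the trapezoidal rule using noncompartmental analysis.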

With `CC[C@@H]1C(=O)N(C)c2cnc(Nc3ccc(C(=O)N[C@H]4CC[C@H](N5CCN(CC6CC6)CC5)CC4)cc3OC)nc2N1C(C)C` [VOLASERTIB], the EC50 in the data set on NCI-H460 [1] came out at 21 nM; with Granta-519 it was 15 nM. Further, the results for the T/C (in data set [2]; in the data set on HCT-116 [7]) were 12% and 0.3%, respectively. The bioavailability in data set [3] came out at 41%. Also, the AUC was 40 µM·h in data set [4]; 66 µM·h in [11]; 58 µM·h in [13]; 44 µM·h in data set [14]; 52 µM·h in data set [18]. In [5], this compound had a concentration at 1 h of 7 µM. The compound further had an AUC(0-inf) in data set [6] of 30 µM·h. Further, the outcome with HCT-116 [8], in the data set with NCI-H460 [12], in the data set on NCI-H460 [19] and in the data set on HCT-116 [20] was Active. Further, in the data set on HCT-116 [9], the result was inactive. This compound displayed a concentration at 8 h in data set [10] of 32 µM. Moreover, the concentration at 168 h in data set [15] was determined as 4 µM. The Tmax in data set [16] is 1.7 h; in data set [17], 6.7 h. Moreover, the AUC(0-t) in [21] was 58 µM·h.
